Experimental data from publication PMC11550832 (Nature Communications, 2024).
Blank lines part the entries; values can stand above or below the molecule they belong to.

Key:
Particle size by DLS = type: physicochemical; settings: aqueous solution, 200 μM
Zeta potential by DLS = type: physicochemical; settings: 200 μM, mean n = 3
[1] = Critical aggregation concentration; type: physicochemical; settings: pyrene probe, I1 (373 nm)/I3 (384 nm), 0.01-50 μM, 37 °C for 2 h, fluorescence
Method in brief: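 Pyrene fluorescence was excited at 335 nm and emission recorded. The I1 (373 nm)/I3 (384 nm) intensity ratio was used to derive the critical aggregation concentration.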

[2] = TEM morphology of nanoparticles; type: physicochemical; settings: 50 μM, uranyl acetate stain
Method in brief: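 A 50 μM nanoparticle solution was dried on holey-carbon copper grids and stained with 2% uranyl acetate for 3 min. Grids were imaged by TEM at 120 kV.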

[3] = molecular target: T1, human PD-L1 recombinant protein (Homo sapiens, UniProt Q9NZQ7); test: PD-L1-induced fibrillar transformation in aqueous solution; type: biochemical; settings: 24 h incubation
T1 sequence (Q9NZQ7 19-239 limits assumed): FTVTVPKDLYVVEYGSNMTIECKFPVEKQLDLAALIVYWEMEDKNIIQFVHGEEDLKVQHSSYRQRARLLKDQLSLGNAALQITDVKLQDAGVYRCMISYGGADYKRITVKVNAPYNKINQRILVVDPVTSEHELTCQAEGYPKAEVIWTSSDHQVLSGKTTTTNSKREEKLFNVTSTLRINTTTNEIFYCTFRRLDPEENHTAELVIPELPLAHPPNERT
Method in brief: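 Recombinant human PD-L1 was added to 50 μM nanoparticle solution at molar ratios of 1:100, 1:500, 1:1000, 1:2000 and 1:5000. Mixtures were incubated 0.5 h, 4 h and 24 h, then prepared for TEM to view morphology change.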

[4] = molecular target: T1, human PD-L1 recombinant protein; test: CD and FTIR spectroscopy of β-sheet formation; type: biochemical; settings: human PD-L1, 24 h, 50 μM, ratio 1000:1
Method in brief: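 Nanoparticles were incubated with or without recombinant human PD-L1. β-sheet formation was then detected by CD spectroscopy, with FTIR alongside.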

SKBR-3 cells [5] = test: Cellular distribution of peptide nanoparticles; type: cell-based, human; settings: SKBR-3, 50 μM, 4 h
4T1 cells [6] = test: Cellular distribution of peptide nanoparticles; type: cell-based, mouse; settings: 4T1, 50 μM, 4 h
4T1 cells [7] = test: Intracellular distribution of internalized TPM2 and TPM3; type: cell-based, mouse; settings: 50 μM, 4, 24 and 48 h, LysoTracker, CLSM
PD-L1 on SKBR-3 cells = PD-L1 on SKBR-3 cells (Homo sapiens, UniProt Q9NZQ7); test: Surface PD-L1 level after treatment; type: cell-based; settings: SKBR-3, nanoparticles 50 μM or antibody 68 nM, 4 h, flow cytometry
PD-L1 on SKBR-3 cells, sequence (Q9NZQ7 19-290): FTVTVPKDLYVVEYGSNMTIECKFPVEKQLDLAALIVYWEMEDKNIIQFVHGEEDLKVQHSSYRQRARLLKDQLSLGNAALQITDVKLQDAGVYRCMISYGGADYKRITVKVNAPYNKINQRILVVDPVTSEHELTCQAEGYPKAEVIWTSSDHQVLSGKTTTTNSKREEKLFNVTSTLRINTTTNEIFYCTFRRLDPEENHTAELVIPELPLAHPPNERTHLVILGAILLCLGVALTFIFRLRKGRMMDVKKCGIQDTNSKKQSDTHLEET
Method in brief: (§1)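 Cells were washed and moved to medium without FBS or penicillin/streptomycin. They were treated 4 h at 37 °C, 5% CO₂ with nanoparticles (50 μM) or anti-PD-L1 antibody (68 nM). Surface PD-L1 was stained 15 min at 4 °C with BV421 antibody (1:200), anti-human for SKBR-3 and anti-mouse for 4T1. Cells were PBS-washed three times and analysed by flow cytometry.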

PD-L1 on 4T1 cells = PD-L1 on 4T1 cells (Mus musculus, UniProt Q9EP73); test: Surface PD-L1 level after treatment; type: cell-based; settings: 4T1, nanoparticles 50 μM or antibody 68 nM, 4 h, flow cytometry
PD-L1 on 4T1 cells, sequence (Q9EP73 19-290): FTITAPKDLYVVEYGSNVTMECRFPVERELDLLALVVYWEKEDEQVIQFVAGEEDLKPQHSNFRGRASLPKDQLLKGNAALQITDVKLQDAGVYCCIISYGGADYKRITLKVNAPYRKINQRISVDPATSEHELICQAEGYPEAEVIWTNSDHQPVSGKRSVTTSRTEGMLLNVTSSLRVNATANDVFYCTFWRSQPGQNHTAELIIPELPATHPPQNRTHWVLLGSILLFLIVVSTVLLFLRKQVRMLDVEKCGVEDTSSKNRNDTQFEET
Method in brief: as §1

[8] = molecular target: PD-L1 on the membrane of SKBR-3 cells (Homo sapiens, UniProt Q9NZQ7); test: Co-location of nanoparticles and PD-L1 on cell membrane; type: cell-based; settings: SKBR-3, 4 h, FITC immunofluorescence
PD-L1 on the membrane of SKBR-3 cells, sequence (Q9NZQ7 19-290): as the sequence (Q9NZQ7 19-290) above
Method in brief: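 PD-L1 on cells was immunostained with a FITC-labelled goat anti-mouse secondary (1:1000, 1 h, room temperature) after PBS washes. Nuclei were stained with DAPI and cells imaged by confocal microscopy. Co-localization with the nanoparticle signal was quantified computationally.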

HFF cells = test: Cytotoxicity, CCK-8; type: cell-based, human; settings: CCK-8, 24 h, 1, 10, 50, 100 and 200 μM, n = 5
Method in brief: (§2)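 Cells at 8 × 10³ per well were exposed to 1, 10, 50, 100 and 200 μM nanoparticles in DMEM, RPMI-1640 or McCoy's 5A complete medium for 24 h. CCK-8 was added for a further 2 h and OD450 read. Viability (%) = [(treated − blank)/(control − blank)] × 100.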

SKBR-3 cells [9] = test: Cytotoxicity, CCK-8; type: cell-based, human; settings: SKBR-3, CCK-8, 24 h, 1-200 μM; TPM1 finding at 100 μM or 200 μM
Method in brief: as §2

4T1 cells [10] = test: Cytotoxicity, CCK-8; type: cell-based, mouse; settings: 4T1, CCK-8, 24 h, 1-200 μM; TPM1 finding at 100 μM or 200 μM
Method in brief: as §2

LLC cells = test: Cytotoxicity, CCK-8; type: cell-based, mouse; settings: CCK-8, 24 h, 1-200 μM, TPM1 finding at 100 μM or 200 μM
Method in brief: as §2

[11] = tested on: 4T1 cells co-cultured with activated CD8+ T cells; test: Killing effect of activated CD8+ T cells on treated 4T1 cells; type: cell-based, mouse; settings: co-culture of 4T1 and activated CD8+ T cells
Method in brief: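 Splenic mouse CD8⁺ T cells were expanded with IL-2 and activated with anti-CD3/CD28 beads. 4T1 cells were pretreated 4 h with test compound or anti-PD-L1 antibody (68 nM), washed, then co-cultured with T cells (1:10) for 24 h. T cells alone on 4T1 served as control. Read-outs: CCK-8 viability (6 × 10³ cells/well) or calcein-AM staining, 20 min (2 × 10⁴ cells/well).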

mice bearing 4T1 tumour = test: Bio-distribution, ex vivo fluorescence imaging; type: in vivo, mouse; settings: single i.v. 13 mg/kg, 4T1 tumour mice, post-injection
Method in brief: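 Female Balb/c mice (6–8 weeks) carrying subcutaneous 4T1 tumours (1 × 10⁶ cells, right flank) got a single tail-vein dose of 13 mg/kg nanoparticle. n = 3 per group per time point. Tumour, heart, liver, spleen, lung, kidney, intestine and muscle were harvested at 2, 4, 6, 8, 10, 24, 48, 72 and 168 h post-injection and imaged ex vivo by fluorescence.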

[12] = tested on: mice bearing 4T1 breast cancer; test: In vivo inflammatory effect, serum TNF, IL-6, IL-1β ELISA; set-up: species or system mouse; settings: 21 days after a single dose, 4T1 tumour mice, n = 5
Method in brief: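 Serum was taken from 4T1 tumour-bearing mice (n = 5 per group) 21 days after a single dose. Arms: PBS 200 μL i.v., nanoparticles 13 mg/kg via tail vein, anti-PD-L1 antibody 5 mg/kg. TNF, IL-6 and IL-1β were measured by ELISA.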

PD-L1 in SKBR-3 cells = test: Upregulation of PD-L1 induced by IFN-γ; type: cell-based, human; settings: SKBR-3, 100 ng/mL, 24 h
Method in brief: (§3)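 Recombinant human IFN-γ (100 ng/mL) added to complete medium of SKBR-3 cells for 24 h. Western blot: cells PBS-washed three times, lysed on ice in RIPA buffer with 1% protease inhibitor, spun 13523 × g, 3 min, 4 °C; band density quantified. Flow cytometry: PBS-washed cells stained with BV421-labelled human anti-PD-L1 (1:200), 15 min, 4 °C, washed thrice.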

PD-L1 in 4T1 cells = test: Upregulation of PD-L1 induced by IFN-γ; type: cell-based, mouse; settings: 4T1, 100 ng/mL, 24 h
Method in brief: as §3, with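 “4T1 cells received mouse” for “Recombinant human”, “in” for “added to”, “medium” for “medium of SKBR-3 cells”, “mouse” for “human”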

diameter of nanoparticles (DLS) (Particle size by DLS): ~ 19 nm
zeta potential of initial nanoparticles (Zeta potential by DLS): +19.6 mV
critical aggregation concentration (CAC) [1]: 9.8 µM
morphology of nanoparticles (TEM) [2]: spherical structure
morphology after incubation with PD-L1 proteins (TEM) [3]: no noticeable change in morphology
CD signals after incubation with PD-L1 protein [4]: No such change
fate of internalized nanoparticles (4T1 cells [7]): predominately degraded in lysosomes
change in PD-L1 expression levels before and after incubation (PD-L1 on SKBR-3 cells): no significant changes
change in PD-L1 expression levels before and after incubation (PD-L1 on 4T1 cells): no significant changes
co-localization with PD-L1 on cell membrane [8]: No apparent co-localization
time of peak fluorescence intensity in the tumour (mice bearing 4T1 tumour; ex vivo imaging): 24 h
fluorescent signals in the tumour remained until (mice bearing 4T1 tumour): 48 h
serum TNF, IL-6 and IL-1β versus PBS and other groups [12]: no significant difference
Molecule: Ac-K(Ce6)-GGAAK-SGQYASYHCWCWRDPGRSGGSK [TPM2]
location of Ce6 red fluorescence signals (CLSM) (SKBR-3 cells [5]): inside cells rather than on the cell membranes
location of Ce6 red fluorescence signals (CLSM) (4T1 cells [6]): inside cells rather than on the cell membranes
cytotoxicity (HFF cells): no apparent cytotoxicity
cytotoxicity (SKBR-3 cells [9]): No cytotoxicity
cytotoxicity (4T1 cells [10]): No cytotoxicity
cytotoxicity (LLC cells): No cytotoxicity
effect on T cell activity [11]: no effect

B1: IFN-γ: human or mouse IFN-γ (PeproTech), 100 ng/mL, used to upregulate PD-L1 expression (protein, UniProt P01579 24-161, looked up)
Interferon gamma: QDPYVKEAENLKKYFNAGHSDVADNGTLFLGILKNWKEESDRKIMQSQIVSFYFKLFKNFKDDQSIQKSVETIKEDMNVKFFNSNKKKRDDFEKLTNYSVTDLNVQRKAIHELIQVMAELSPAAKTGKRKRSQMLFRG
PD-L1 expression after IFN-γ treatment (PD-L1 in SKBR-3 cells): increased PD-L1 expression
PD-L1 expression after IFN-γ treatment (PD-L1 in 4T1 cells): increased PD-L1 expression
